In ChEMBL document CHEMBL4257590, “Semisynthesis of Platensimycin Derivatives with Antibiotic Activities in Mice via Suzuki-Miyaura Cross-Coupling Reactions” (J Med Chem, 2018):
In brackets after ≈: the same amount, converted by molar mass. Activity calls are given as the source filed them. No cut-off for these calls is given here.

Legend:
Staphylococcus aureus [1] = test: Antibacterial activity against Staphylococcus aureus ATCC 29213 after 16 hrs by agar dilution method; type: functional; conditions: ATCC 29213, 16 h
Summary of the method: (§1)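 Agar dilution in LB agar with compound (from methanol solutions) at final 0.5–64 μg/ml per plate. Strains grown 16 h at 37 °C, 250 rpm in LB broth, adjusted to OD600 0.25±0.05, diluted 10^4-fold; 2 μl spotted per plate, incubated 16 h at 37 °C. MIC = lowest concentration with no visible colonies; at least two independent experiments. Linezolid and PTM as controls.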

Staphylococcus aureus [2] = test: Antibacterial activity against methicillin-sensitive Staphylococcus aureus isolate 1 after 16 hrs by agar dilution method; type: functional; conditions: isolate 1, 16 h; summary of the method: as §1
Staphylococcus aureus [3] = test: Antibacterial activity against methicillin-sensitive Staphylococcus aureus isolate 2 after 16 hrs by agar dilution method; type: functional; conditions: isolate 2, 16 h; summary of the method: as §1
Staphylococcus aureus [4] = test: Antibacterial activity against methicillin-resistant Staphylococcus aureus isolate 3 after 16 hrs by agar dilution method; type: functional; conditions: isolate 3, 16 h; summary of the method: as §1
Staphylococcus aureus [5] = test: Antibacterial activity against methicillin-resistant Staphylococcus aureus isolate 4 after 16 hrs by agar dilution method; type: functional; conditions: isolate 4, 16 h; summary of the method: as §1
Staphylococcus aureus [6] = test: Antibacterial activity against methicillin-resistant Staphylococcus aureus isolate 5 after 16 hrs by agar dilution method; type: functional; conditions: isolate 5, 16 h; summary of the method: as §1
Staphylococcus aureus [7] = test: Antibacterial activity against methicillin-resistant Staphylococcus aureus isolate 6 after 16 hrs by agar dilution method; type: functional; conditions: isolate 6, 16 h; summary of the method: as §1
Staphylococcus aureus [8] = test: Antibacterial activity against methicillin-resistant Staphylococcus aureus infected in C57BL/6J mouse assessed as reduction in bacterial load in blood at 50 mg/kg, ip administered 1 and 5 hrs postinfection and measured at 12 hrs post bacterial infection; type: functional, organism-based
Summary of the method: (§2)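 Female C57BL/6J mice, 6–8 weeks, 18–21 g, infected ip with 2 × 10^7 CFU MRSA in 0.2 ml saline with 5% hog gastric mucin. Dosed ip 50 mg/kg at 1 and 5 h post-infection; test agents at 5 mg/mL in 12.5% DMSO/30% propanediol/30% PEG400/27.5% saline, vancomycin in saline, saline control. At 12 h blood and homogenized kidneys plated on LB agar overnight at 37 °C for CFU; n = 5, mean ± SEM, unpaired two-tailed t-test.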

Staphylococcus aureus [9] = test: Antibacterial activity against methicillin-resistant Staphylococcus aureus infected in C57BL/6J mouse assessed as reduction in bacterial load in kidney at 50 mg/kg, ip administered 1 and 5 hrs postinfection and measured at 12 hrs post bacterial infection; type: functional, organism-based; summary of the method: as §2
Mus musculus = test: Toxicity in C57BL/6J mouse infected with methicillin-resistant Staphylococcus aureus assessed as effect on mouse body weight at 10 mg/kg, ip administered 1 and 5 hrs postinfection and measured for 7 days; type: organism-based; conditions: in vivo, 168 h
Summary of the method: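 Lethal peritonitis: female C57BL/6J mice, 6–8 weeks, 18–21 g, infected ip with 2 × 10^7 CFU MRSA in 0.5 ml saline with 5% (w/v) mucin. Treated ip 0.2 mL/mouse at 1 and 5 h post-infection (n = 5/group): 50 mg/kg at 5 mg/mL in 12.5% DMSO vehicle, or 10 mg/kg at 1 mg/mL in 2.5% DMSO/30% propanediol/30% PEG400/37.5% saline; vancomycin in saline, saline control. Checked twice daily for survival and body weight over 7 days.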

Staphylococcus aureus [10] = test: Antibacterial activity against methicillin-resistant Staphylococcus aureus after 18 hrs in presence of 10% human serum by resazurin dye-based assay; type: functional
Summary of the method: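 One clinical MRSA strain grown to exponential phase (OD600 = 0.5), diluted to 10^6 CFU/ml in Mueller-Hinton broth; 100 μl compound dilutions mixed with 100 μl bacteria with or without 10% human serum, 18 h at 37 °C. Resazurin (0.66 mM, 50 μl) then added and read visually.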

| Structure (SMILES) | MIC (Staphylococcus aureus [1]) [µg/mL] | MIC (Staphylococcus aureus [2]) [µg/mL] | MIC (Staphylococcus aureus [3]) [µg/mL] | MIC (Staphylococcus aureus [4]) [µg/mL] | MIC (Staphylococcus aureus [5]) [µg/mL] | MIC (Staphylococcus aureus [6]) [µg/mL] | MIC (Staphylococcus aureus [7]) [µg/mL] | Activity (Staphylococcus aureus [8]) | Activity (Staphylococcus aureus [9]) | Activity (Mus musculus) | MIC (Staphylococcus aureus [10]) [µg/mL] |
| --- | --- | --- | --- | --- | --- | --- | --- | --- | --- | --- | --- |
| Cc1ccccc1C1=C[C@]23C[C@@H]4C[C@H](O[C@@]4(C)C2)[C@H]3[C@](C)(CCC(=O)Nc2c(O)ccc(C(=O)O)c2O)C1=O | 8 (≈ 15 µM) | 8 (≈ 15 µM) | 16 (≈ 30.1 µM) | 16 (≈ 30.1 µM) | 16 (≈ 30.1 µM) | 16 (≈ 30.1 µM) | 16 (≈ 30.1 µM) | – | – | – | – |
| C[C@]12C[C@@]34C=C(c5cc(Cl)cc(Cl)c5)C(=O)[C@@](C)(CCC(=O)Nc5c(O)ccc(C(=O)O)c5O)[C@@H]3[C@H](C[C@H]1C4)O2 | 8 (≈ 13.6 µM) | 8 (≈ 13.6 µM) | 8 (≈ 13.6 µM) | 8 (≈ 13.6 µM) | 8 (≈ 13.6 µM) | 8 (≈ 13.6 µM) | 8 (≈ 13.6 µM) | – | – | – | – |
| CC(=O)NC[C@H]1CN(c2ccc(N3CCOCC3)c(F)c2)C(=O)O1 [LINEZOLID] | 1 (≈ 2.96 µM) | 1 (≈ 2.96 µM) | 1 (≈ 2.96 µM) | 1 (≈ 2.96 µM) | 1 (≈ 2.96 µM) | 1 (≈ 2.96 µM) | 1 (≈ 2.96 µM) | – | – | – | – |
| C[C@]12C[C@@]34C=C(c5ccc(C=O)cc5)C(=O)[C@@](C)(CCC(=O)Nc5c(O)ccc(C(=O)O)c5O)[C@@H]3[C@H](C[C@H]1C4)O2 | 32 (≈ 58.7 µM) | 16 (≈ 29.3 µM) | 16 (≈ 29.3 µM) | 32 (≈ 58.7 µM) | 32 (≈ 58.7 µM) | 32 (≈ 58.7 µM) | 32 (≈ 58.7 µM) | – | – | – | – |
| COc1ccccc1C1=C[C@]23C[C@@H]4C[C@H](O[C@@]4(C)C2)[C@H]3[C@](C)(CCC(=O)Nc2c(O)ccc(C(=O)O)c2O)C1=O | 8 (≈ 14.6 µM) | 8 (≈ 14.6 µM) | 16 (≈ 29.2 µM) | 16 (≈ 29.2 µM) | 16 (≈ 29.2 µM) | 16 (≈ 29.2 µM) | 16 (≈ 29.2 µM) | – | – | – | – |
| C[C@]12C[C@@]34C=C(c5cccc(O)c5)C(=O)[C@@](C)(CCC(=O)Nc5c(O)ccc(C(=O)O)c5O)[C@@H]3[C@H](C[C@H]1C4)O2 | 32 (≈ 60 µM) | 32 (≈ 60 µM) | 32 (≈ 60 µM) | 32 (≈ 60 µM) | 32 (≈ 60 µM) | 32 (≈ 60 µM) | 32 (≈ 60 µM) | – | – | – | – |
| C[C@]12C[C@@]34C=C(c5cc6ccccc6c6ccccc56)C(=O)[C@@](C)(CCC(=O)Nc5c(O)ccc(C(=O)O)c5O)[C@@H]3[C@H](C[C@H]1C4)O2 | 2 (≈ 3.24 µM) | 2 (≈ 3.24 µM) | 2 (≈ 3.24 µM) | 4 (≈ 6.48 µM) | 2 (≈ 3.24 µM) | 4 (≈ 6.48 µM) | 2 (≈ 3.24 µM) | – | – | – | – |
| C[C@]12C[C@@]34C=C(c5ccc(-c6ccccc6)cc5)C(=O)[C@@](C)(CCC(=O)Nc5c(O)ccc(C(=O)O)c5O)[C@@H]3[C@H](C[C@H]1C4)O2 | 4 (≈ 6.74 µM) | 8 (≈ 13.5 µM) | 8 (≈ 13.5 µM) | 8 (≈ 13.5 µM) | 8 (≈ 13.5 µM) | 8 (≈ 13.5 µM) | 8 (≈ 13.5 µM) | – | – | – | – |
| C[C@]12C[C@@]34C=C(c5cccc(-c6ccccc6)c5)C(=O)[C@@](C)(CCC(=O)Nc5c(O)ccc(C(=O)O)c5O)[C@@H]3[C@H](C[C@H]1C4)O2 | 8 (≈ 13.5 µM) | 8 (≈ 13.5 µM) | 8 (≈ 13.5 µM) | 8 (≈ 13.5 µM) | 8 (≈ 13.5 µM) | 8 (≈ 13.5 µM) | 8 (≈ 13.5 µM) | – | – | – | – |
| Cc1ccc(C2=C[C@]34C[C@@H]5C[C@H](O[C@@]5(C)C3)[C@H]4[C@](C)(CCC(=O)Nc3c(O)ccc(C(=O)O)c3O)C2=O)cc1 | 8 (≈ 15 µM) | 8 (≈ 15 µM) | 8 (≈ 15 µM) | 8 (≈ 15 µM) | 16 (≈ 30.1 µM) | 16 (≈ 30.1 µM) | 16 (≈ 30.1 µM) | – | – | – | – |
| CN[C@H](CC(C)C)C(=O)N[C@H]1C(=O)N[C@@H](CC(N)=O)C(=O)N[C@H]2C(=O)N[C@H]3C(=O)N[C@H](C(=O)N[C@H](C(=O)O)c4cc(O)cc(O)c4-c4cc3ccc4O)[C@H](O)c3ccc(c(Cl)c3)Oc3cc2cc(c3O[C@@H]2O[C@H](CO)[C@@H](O)[C@H](O)[C@H]2O[C@H]2C[C@](C)(N)[C@H](O)[C@H](C)O2)Oc2ccc(cc2Cl)[C@H]1O [VANCOMYCIN] | – | – | – | – | – | – | – | Active | Active | Non-Toxic | – |
| Cc1cccc(C2=C[C@]34C[C@@H]5C[C@H](O[C@@]5(C)C3)[C@H]4[C@](C)(CCC(=O)Nc3c(O)ccc(C(=O)O)c3O)C2=O)c1 | 8 (≈ 15 µM) | 4 (≈ 7.52 µM) | 4 (≈ 7.52 µM) | 8 (≈ 15 µM) | 8 (≈ 15 µM) | 8 (≈ 15 µM) | 8 (≈ 15 µM) | – | – | – | – |
| C[C@]12C[C@@]34C=C(c5ccccc5-c5ccccc5)C(=O)[C@@](C)(CCC(=O)Nc5c(O)ccc(C(=O)O)c5O)[C@@H]3[C@H](C[C@H]1C4)O2 | 4 (≈ 6.74 µM) | 8 (≈ 13.5 µM) | 8 (≈ 13.5 µM) | 8 (≈ 13.5 µM) | 8 (≈ 13.5 µM) | 8 (≈ 13.5 µM) | 8 (≈ 13.5 µM) | – | – | – | – |
| Cc1cc(C)cc(C2=C[C@]34C[C@@H]5C[C@H](O[C@@]5(C)C3)[C@H]4[C@](C)(CCC(=O)Nc3c(O)ccc(C(=O)O)c3O)C2=O)c1 | 4 (≈ 7.33 µM) | 4 (≈ 7.33 µM) | 4 (≈ 7.33 µM) | 4 (≈ 7.33 µM) | 4 (≈ 7.33 µM) | 4 (≈ 7.33 µM) | 4 (≈ 7.33 µM) | – | – | – | – |
| C[C@]12C[C@@]34C=C(c5ccc6ccccc6c5)C(=O)[C@@](C)(CCC(=O)Nc5c(O)ccc(C(=O)O)c5O)[C@@H]3[C@H](C[C@H]1C4)O2 | 8 (≈ 14.1 µM) | 8 (≈ 14.1 µM) | 8 (≈ 14.1 µM) | 8 (≈ 14.1 µM) | 8 (≈ 14.1 µM) | 8 (≈ 14.1 µM) | 8 (≈ 14.1 µM) | – | – | – | – |
| C[C@]12C[C@@]34C=C(c5ccccc5)C(=O)[C@@](C)(CCC(=O)Nc5c(O)ccc(C(=O)O)c5O)[C@@H]3[C@H](C[C@H]1C4)O2 | 16 (≈ 30.9 µM) | 16 (≈ 30.9 µM) | 16 (≈ 30.9 µM) | 16 (≈ 30.9 µM) | 16 (≈ 30.9 µM) | 16 (≈ 30.9 µM) | 16 (≈ 30.9 µM) | – | – | – | – |
| C[C@]12C[C@@]34C=C(c5cccc(OC(F)(F)F)c5)C(=O)[C@@](C)(CCC(=O)Nc5c(O)ccc(C(=O)O)c5O)[C@@H]3[C@H](C[C@H]1C4)O2 | 8 (≈ 13.3 µM) | 8 (≈ 13.3 µM) | 8 (≈ 13.3 µM) | 8 (≈ 13.3 µM) | 8 (≈ 13.3 µM) | 8 (≈ 13.3 µM) | 8 (≈ 13.3 µM) | – | – | – | – |
| C[C@]12C[C@@]34C=C(c5cccc(C(F)(F)F)c5)C(=O)[C@@](C)(CCC(=O)Nc5c(O)ccc(C(=O)O)c5O)[C@@H]3[C@H](C[C@H]1C4)O2 | 4 (≈ 6.83 µM) | 4 (≈ 6.83 µM) | 8 (≈ 13.7 µM) | 8 (≈ 13.7 µM) | 8 (≈ 13.7 µM) | 8 (≈ 13.7 µM) | 8 (≈ 13.7 µM) | – | – | – | – |
| C[C@]12C[C@@]34C=C(c5ccc(Br)cc5)C(=O)[C@@](C)(CCC(=O)Nc5c(O)ccc(C(=O)O)c5O)[C@@H]3[C@H](C[C@H]1C4)O2 | 2 (≈ 3.35 µM) | 2 (≈ 3.35 µM) | 4 (≈ 6.71 µM) | 4 (≈ 6.71 µM) | 4 (≈ 6.71 µM) | 2 (≈ 3.35 µM) | 2 (≈ 3.35 µM) | – | – | – | – |
| CCCCCc1ccc(C2=C[C@]34C[C@@H]5C[C@H](O[C@@]5(C)C3)[C@H]4[C@](C)(CCC(=O)Nc3c(O)ccc(C(=O)O)c3O)C2=O)cc1 | 4 (≈ 6.81 µM) | 4 (≈ 6.81 µM) | 4 (≈ 6.81 µM) | 4 (≈ 6.81 µM) | 4 (≈ 6.81 µM) | 4 (≈ 6.81 µM) | 4 (≈ 6.81 µM) | – | – | – | – |
| C[C@]12C[C@@]34C=CC(=O)[C@@](C)(CCC(=O)Nc5c(O)ccc(C(=O)O)c5O)[C@@H]3[C@H](C[C@H]1C4)O2 | 0.5 (≈ 1.13 µM) | 0.5 (≈ 1.13 µM) | 0.5 (≈ 1.13 µM) | 0.5 (≈ 1.13 µM) | 1 (≈ 2.27 µM) | 1 (≈ 2.27 µM) | 1 (≈ 2.27 µM) | Active | Active | – | 8 |
